Test results: ChEMBL document CHEMBL4219124, “Alleviating CYP and hERG liabilities by structure optimization of dihydrofuran-fused tricyclic benzo[d]imidazole series - Potent, selective and orally efficacious microsomal prostaglandin E synthase-1 (mPGES-1) inhibitors: Part-2” (Bioorg Med Chem Lett, 2018)

Legend:
[1] = tested on: Canis familiaris; assay: Oral bioavailability in Beagle dog at 10 mg/kg; assay type: ADME, organism-based, Canis lupus familiaris; details: in vivo
Method in brief: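 Plasma PK after 1 mg/kg i.v. and 10 mg/kg p.o.; %F from both routes. Rat: male Sprague-Dawley, oral 0.5% methylcellulose suspension, i.v. 20% NMP/20% ethanol/60% PEG 200, n = 3. Dog oral: Tween 80 2.5 μL/mL + 0.5% MC suspension. Monkey oral: same Tween/MC suspension; i.v. 10% NMP/10% ethanol/10% PEG/70% PEG200-water premix.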

[2] = tested on: Cynomolgus monkey; assay: AUC (0 to 24 hrs) in cynomolgus monkey at 10 mg/kg, po; assay type: ADME, organism-based, Macaca fascicularis; parameters: time < 24 hr, dose 10 mg/kg, route oral; details: in vivo, 24 h
Method in brief: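 Single oral dose of 10 mg/kg. Cmax and AUC0-24 taken from the oral arm. Rat: male Sprague-Dawley, dosed in 0.5% methylcellulose suspension, mean ± SD (n = 3). Guinea pig: 20% NMP + 0.5% MC suspension, mean ± SD (n = 3). Dog and cynomolgus monkey: 2.5 μL/mL Tween 80 + 0.5 (w/v) MC suspension.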

[3] = molecular target: T1, Nuclear receptor subfamily 1 group I member 2 (Homo sapiens, UniProt O75469); assay: Activation of human PXR; assay type: ADME
T1 sequence (O75469 whole entry): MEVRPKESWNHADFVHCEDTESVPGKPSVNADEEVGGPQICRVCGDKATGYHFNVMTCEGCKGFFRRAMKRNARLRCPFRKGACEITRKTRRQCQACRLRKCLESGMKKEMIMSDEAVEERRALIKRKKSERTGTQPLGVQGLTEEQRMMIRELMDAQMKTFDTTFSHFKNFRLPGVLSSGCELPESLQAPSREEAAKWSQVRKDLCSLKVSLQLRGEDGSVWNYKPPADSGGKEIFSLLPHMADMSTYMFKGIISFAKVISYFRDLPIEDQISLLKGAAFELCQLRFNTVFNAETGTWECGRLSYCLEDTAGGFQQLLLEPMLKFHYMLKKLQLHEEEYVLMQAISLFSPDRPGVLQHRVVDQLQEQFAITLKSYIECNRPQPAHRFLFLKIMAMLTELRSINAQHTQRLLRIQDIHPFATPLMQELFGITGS

[4] = tested on: Cavia porcellus; assay: Analgesic activity in Dunkin-Hartley guinea pig hyperalgesia pain model assessed as inhibition of LPS-induced hyperalgesia at 100 mg/kg, po administered 2 hrs prior to LPS challenge measured after 4.5 hrs relative to control; assay type: functional
Method in brief: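 Guinea pigs received compound orally, once daily, at 10, 30 or 100 mg/kg, 2 h before LPS was injected into the plantar surface of the right paw. Saline-injected animals served as the comparison for thermal hyperalgesia. Plasma and brain drug levels taken 7 h after dosing, mean of n = 6–9 per group, from a single experiment.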

[5] = Plasma concentration in Dunkin-Hartley guinea pig LPS-induced hyperalgesia pain model at 10 mg/kg, po administered 2 hrs prior to LPS challenge measured 7 hrs post dose; assay type: ADME, organism-based, Cavia porcellus
Method in brief: (§1)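 Guinea pigs dosed orally at 10, 30 or 100 mg/kg 2 h before intraplantar LPS in the right hind paw; thermal hyperalgesia scored. Plasma (ng/mL) and brain (ng/g) levels taken 7 h post dose; brain/plasma ratio computed. Means of 6–9 animals per group, single experiment.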

[6] = Plasma concentration in Dunkin-Hartley guinea pig LPS-induced hyperalgesia pain model at 30 mg/kg, po administered 2 hrs prior to LPS challenge measured 7 hrs post dose; assay type: ADME, organism-based, Cavia porcellus; method in brief: as §1
[7] = Ratio of plasma concentration in Dunkin-Hartley guinea pig LPS-induced hyperalgesia pain model to IC50 for mPGES1 in guinea pig whole blood; assay type: ADME; details: in vivo
[8] = Ratio of plasma concentration in Dunkin-Hartley guinea pig LPS-induced hyperalgesia pain model to IC50 for mPGES1 in human whole blood; assay type: ADME; details: in vivo
[9] = tested on: Cavia porcellus; assay: Analgesic activity in Dunkin-Hartley guinea pig MIA-induced osteoarthritic pain model assessed as reversal of incapacitance administered orally on day 3 measured 6 to 7 hrs post dose; assay type: functional
Method in brief: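 Day 0: monoiodoacetate injected into the right shoulder joint of guinea pigs; saline-injected animals as comparison. Day 3: compound given orally at 100, 250 or 500 mg/kg, and weight-bearing incapacitance on the injected forelimb measured. Plasma sampled at the PD time point, n = 6–8 per group, single experiment.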

[10] = Plasma concentration in Dunkin-Hartley guinea pig MIA-induced osteoarthritic pain model at 100 mg/kg, po measured 2 hrs post dose; assay type: ADME, organism-based, Cavia porcellus
Method in brief: (§2)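 Intra-articular MIA into the right shoulder joint on day 0; oral dosing at 100, 250 or 500 mg/kg on day 3, incapacitance (forelimb weight bearing) measured. Plasma concentration sampled 2 h post dose. Means of 6–8 animals per group, single experiment.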

[11] = Plasma concentration in Dunkin-Hartley guinea pig MIA-induced osteoarthritic pain model at 500 mg/kg, po measured 2 hrs post dose; assay type: ADME, organism-based, Cavia porcellus; method in brief: as §2
[12] = Ratio of plasma concentration in Dunkin-Hartley guinea pig MIA-induced osteoarthritic pain model to IC50 for mPGES1 in guinea pig whole blood; assay type: ADME; details: in vivo

F [1] | AUC [2] | EC50 [3] | concentration at 7 h [5] | concentration at 7 h [6] | Ratio [7] | Ratio [8] | concentration at 2 h [10] | concentration at 2 h [11] | Ratio [12] | SMILES | inhibition in vivo at 100 mg/kg [4] | Activity [9] | ED50 ([9]; po)
25% |  |  |  |  |  |  |  |  |  | CC1(C)Cc2c(c(C(=O)Nc3ccc(C(F)(F)F)cn3)cc3nc(Nc4c(Cl)cccc4Cl)[nH]c23)O1 |  |  | 
 | 9669 ng·h/mL | 2460 nM | 94 ng/mL | 145 ng/mL | 2 | 5 | 678 ng/mL | 3.54 µM | 7 | CC1(C)Cc2c(c(C(=O)Nc3ccc(F)c(C(F)(F)F)c3)cc3nc(Nc4c(F)cccc4Cl)[nH]c23)O1 | 66% | Dose-dependent effect | 106 mg/kg
